This is a sample that favours compounds with a hit; in the whole collection about 3.6% have one here.
Yeast life ext – extends the lifespan of yeast; S. cerevisiae growth with nicotinamide, OD615; deaD strain in restrictive glucose medium; inhibition of the nicotinamide effect, % at 10 µM; hit rate 0.68% among 130,000;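 active = inhibition above a set limit, placed 3 SD over the median of all compounds, cut at about 26% in these data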;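 also: 0% = nicotinamide-treated wells and 100% = cells grown without nicotinamide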
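assay system = DeaD-strain S. cerevisiae | buffer or medium = restrictive glucose medium | reagent = 1.5 mM nicotinamide | compound = 10 µM single point, 0.25% DMSO | incubation = 48 h compound exposure at 30 °C, humidified | signal = OD615 measurement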
RAM network inh – blocks the yeast RAM network. S. cerevisiae dse1pr::URA3 reporter, 5-FOA growth OD615, 2 d; analog-sensitive cbk1-as2 kinase mutant strain. inhibition, % at 50 µM. hit rate 1.8% among 190,000;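 active = inhibition above a set limit, 3 SD over mean compound inhibition, cut at about 8.4% in these data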;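 also: 0% = DMSO-only wells with no growth and 100% = 10 µM 1-NA-PP1 full growth; inhibition rescues growth on 5-FOA so higher OD means more RAM inhibition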
Measles CPE – protection of cells from measles virus; Measles virus-infected cells, CPE protection, absorbance; protection (pct of control), % at 4 µM; hit rate 1.5% among 140,000; in the data active = protection mostly above about 24%, no sharp cut-off; inactive = mostly below about 26%
BB579 growth dn – chemicals that inhibit yeast BB579 growth in restrictive medium (lifespan-shortening candidates); AID 804; S. cerevisiae BB579 growth, OD615, 48 h; inhibition, % at 10 µM; hit rate 0.51% among 140,000;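 active = inhibition above a set limit, 3 SD over the mean compound inhibition, cut at about 44% in these data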
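controls = amphotericin B 10 µg/mL, positive | assay system = DeaD yeast strain BB579 | schedule = 48 h compound exposure at 30 °C after 4 h preincubation | detection = OD615 turbidity measurement | medium = restrictive CSMM-D medium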
RAM 5-FOA – RAM network inhibitors in efflux-deficient yeast. shares compounds with RAM network inh. 1,200 tested, under 10 active. AID 1305. S. cerevisiae efflux-deficient reporter strain, 5-FOA growth OD615, 2 days. max inhibition, %; call rule not given here;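 also: plate controls were vehicle for no effect and reference inhibitor for full effect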
An asterisk follows results filed as active; . = not tested or not shown.

SMILES | Yeast life ext | RAM network inh | Measles CPE | BB579 growth dn | RAM 5-FOA
COc1ccc(/C=C/C(=O)c2ccc(Cl)cc2)c(OC)c1 | -24.3 | 11.6* | 6.2 | -59.8 | 3.8
C=CCO/N=C(/C)c1c(O)c(CC)c(-c2ccccc2)n(-c2ccccc2)c1=O | . | 12.6* | 7.2 | -28.8 | 1.7
O=C(CN(Cc1ccccc1F)S(=O)(=O)c1ccc(Cl)cc1)NCCC1=CCCCC1 | -15.8 | 12.2* | 20.1 | -47.4 | 1.5
CCn1ncc(N(C)N)c(Cl)c1=O | . | 1.6 | . | . | .
Cc1cc(NC(=O)CN2C(=O)CCSc3ccccc32)no1 | . | 2.4 | . | . | .
COc1ccc(NC(=O)N2CCCC(c3nc(-c4ccc(C(C)C)cc4)no3)C2)cc1 (configuration not stated) | -12.1 | 11.7* | 1.4 | -20.9 | 2.1
COc1ccc(CCNC(=O)c2ccc(Cl)c(S(=O)(=O)N(C)c3ccccc3)c2)cc1 | 4.6 | 17.0* | 21.4 | -30.8 | 2.9
C=CCn1c(N2CCOCC2)nc2c1c(=O)[nH]c(=O)n2C | . | -0.1 | . | . | .
COc1ccc2c(c1)C(=O)/C(=C/C=C/c1ccccc1)CC2 | . | 15.2* | 19.0 | -62.0 | 4.2
COc1ccc(/C=C2\SC(=S)N(CC(=O)OCC(=O)Nc3ccc([N+](=O)[O-])cc3OC)C2=O)cc1 | . | 17.6* | . | . | 8.1
COc1ccc(NS(=O)(=O)c2cc(NC(=O)c3ccc(F)cc3)ccc2OC)cc1 | 9.4 | 6.9 | 5.5 | -24.2 | .
O=C(COc1ccccc1Cl)Nc1cc(Cl)ccc1Oc1ccccc1 | -14.3 | 13.8* | 1.7 | -20.2 | 3.9
CCNC(=O)CC1C(=O)N(c2ccc(C)cc2)C(=O)N1CCc1sccc1C (configuration not stated) | . | -0.3 | . | . | .
O=C(NC(=S)Nc1ccccc1F)c1ccc(Br)o1 | . | 1.4 | . | . | .
Cc1cccc(Nc2nnc(SCC3CCCCO3)s2)c1 (configuration not stated) | -5.0 | 14.5* | 12.8 | -10.9 | 2.4
O=C(Nc1nc(-c2cccnc2)cs1)c1ccccc1[N+](=O)[O-] | . | 5.5 | . | . | .
COc1ccccc1NC(=O)c1sc2nc(-c3ccco3)ccc2c1N | -24.5 | 2.5 | 27.1 | -39.6 | .
O=C(OCc1ccccc1)N1CCCC1/C=C/CN1CCOCC1 (configuration not stated) | . | 1.1 | . | . | .
N=c1c2cn[nH]c2nc(SCC(=O)c2ccc(Br)cc2)n1-c1ccc(Br)cc1 | . | 1.2 | . | . | .
COc1ccc(C(=O)NNC(=O)C(Cc2ccc(O)cc2)NC(=O)c2ccccc2NC(=O)c2ccc(OC)cc2)cc1 (configuration not stated) | 6.2 | 11.5* | 8.8 | -27.3 | 4.0
O=C(NN=C1CCCC1)C1COc2ccccc2O1 (configuration not stated) | . | 1.9 | . | . | .
Cc1ccc(SCCNC(=O)c2ccc(C)c(S(=O)(=O)Nc3cccc(C)c3)c2)cc1 | 0.0 | 15.9* | 19.7 | -7.1 | 6.2
CC(C)OC(=O)/C(C#N)=C/c1cn(Cc2ccccc2)c2ccccc12 | -1.0 | 15.8* | 5.0 | -45.9 | 6.4
COC(=O)c1ccc(CSc2nc(-c3ccco3)cc(C(F)(F)F)n2)o1 | -16.4 | 17.8* | 5.8 | -36.2 | 2.4
CC(=O)Nc1ccccc1NS(=O)(=O)c1ccc(Cl)cc1 | 2.3 | -1.0 | 12.9 | -61.5 | .
SMILES | Yeast life ext | RAM network inh | Measles CPE | BB579 growth dn | RAM 5-FOA
Cc1cc(C)n(-c2ccc(C(=O)Oc3ccc4c(c3)OCO4)cc2)n1 | -6.6 | 12.6* | 8.8 | -47.3 | 3.2
COc1nccnc1NS(=O)(=O)c1ccc(NC(=S)NC(=O)c2ccc(F)c(F)c2)cc1 | 9.7 | 3.4 | 4.6 | -45.7 | .
COc1ccc(-c2ccc(-c3noc(C4CCCCC4)n3)c(OC)n2)cc1 | -13.2 | 15.8* | 10.4 | -32.8 | 5.3
Cc1ccccc1C(=O)Nc1nnc(SC(C)C)s1 | . | -0.1 | . | . | .
CCCNC(=O)c1ccccc1NC(=O)c1ccc(CSc2ccccc2)cc1 | -7.4 | 12.7* | 8.8 | -20.8 | 4.9
Cc1cnc([N+](=O)[O-])n1CCOC(=O)NC(=O)c1cccc(F)c1 | . | 3.2 | . | . | .
S=C(NCCC(c1ccccc1)c1ccccc1)Nc1ccccc1Cl | -16.0 | 15.2* | 8.5 | 20.9 | 2.9
CC(C)S(=O)(=O)C1=NSC2=NC(=O)/C(=C\c3ccc(-c4ccccc4)o3)C(=N)N21 | 3.7 | 14.1* | 2.5 | 0.5 | 4.2
CC(C)CCOc1ncnc2c1sc1nc3c(cc12)CSC(C)(C)C3 | . | 13.1* | 10.4 | -3.8 | 3.0
COC(=O)[C@@H]1CC[C@H](C)[C@@H](c2ccc(C)cc2)N1C(=O)c1ccc(/C=N/OC[C@@H](O)COCc2ccco2)cc1 | 5.0 | 14.9* | 3.0 | -26.2 | 1.6
COc1ccc(CNC(=O)C(c2ccco2)N(C(=O)c2ccccn2)c2ccccc2)cc1 (configuration not stated) | . | 1.1 | . | . | .
COc1cc(NC(=O)CSCc2cnn(-c3ccccc3)c2-n2cccc2)cc(OC)c1 | -2.5 | 19.8* | 8.3 | -52.4 | 2.4
COC(=O)C1=C(O)CSC1=Nc1ccccc1 | -7.1 | 0.5 | 23.5 | -27.8 | .
CCOC(=O)C1CCCN(c2ccc(NC(=O)c3snc4c(=O)[nH]cnc34)cc2)C1 (configuration not stated) | -0.5 | 3.6 | 13.6 | -41.0 | .
CCCCCCN(C(=O)CCCCCN1C(=O)NC(c2ccc(-c3ccccc3)cc2)C(C(=O)OCc2ccccc2)=C1C)C(C)C(=O)NCCCC (configuration not stated) | 18.8 | 28.5* | 2.5 | -25.8 | 6.0
Cc1ccc(NC(=O)CSCC#N)cc1 | -7.5 | 1.4 | 7.3 | -17.5 | .
CC(C)CC(c1nnnn1C1CCCC1)N1CCC(C(N)=O)CC1 (configuration not stated) | . | 2.4 | . | . | .
COc1ccc(CCNC(=O)c2ccc(N(C)S(=O)(=O)c3ccc(C)cc3)cc2)cc1OC | . | 4.9 | . | . | .
CC1=C(C(=O)OCc2ccccc2)C(c2ccc(C(C)(C)C)cc2)NC(=O)N1CCCCCC(=O)O (configuration not stated) | 6.0 | 17.8* | 6.4 | -45.2 | 6.2
CC(C)(C)NC(=O)C1Cc2ccccc2CN1 (configuration not stated) | . | 0.8 | . | . | .
CCCOc1ccc(-c2nn(-c3ccccc3)cc2/C=C2\SC(N)=NC2=O)cc1C | 6.6 | 12.6* | 16.8 | -25.7 | 9.1
CC1=C(C(=O)OCc2ccccc2)C(c2ccc([N+](=O)[O-])cc2)NC(=O)N1CCCCCC(=O)O (configuration not stated) | 10.4 | 13.7* | 15.0 | -33.5 | 5.1
Cc1ccc(OCc2nc(C#N)c(NCc3ccc4c(c3)OCO4)o2)cc1 | -18.6 | 14.5* | 17.7 | -50.6 | 1.5
CCOC(=O)/C(=N/Nc1ccc(C)cc1)S(=O)(=O)c1ccc(Cl)cc1 | -2.9 | 12.3* | 18.4 | -13.5 | 1.3
O=C(NCc1ccco1)/C(=C\C=C\c1ccccc1)NC(=O)c1ccccc1Br | . | 1.7 | . | . | .
Cc1noc(C)c1COC(=O)C(c1ccccc1)c1ccccc1 | . | 2.0 | . | . | .
O=C(/C=C/c1cccc(Br)c1)N1CCN(c2cccc(C(F)(F)F)c2)CC1 | 4.4 | 16.1* | 3.4 | -33.2 | 2.6
Cc1ccc2sc(NC(=O)c3ccc(N4C(=O)CCC4=O)cc3)nc2c1C | 4.6 | 16.5* | 9.5 | -40.5 | 1.9
O=C(NCCc1ccccc1)C1CCCN1S(=O)(=O)c1ccccc1 (configuration not stated) | . | 1.5 | . | . | .
O=c1c2ccccc2c(-c2ccccc2)nn1Cc1ccc(Cl)cc1 | -17.0 | 14.2* | 3.2 | -34.2 | 1.7

Bioassay records from PubChem.
